In one series the target is T1, Acyl-CoA desaturase 1 (Rattus norvegicus, UniProt P07308).
T1 sequence (P07308 whole entry): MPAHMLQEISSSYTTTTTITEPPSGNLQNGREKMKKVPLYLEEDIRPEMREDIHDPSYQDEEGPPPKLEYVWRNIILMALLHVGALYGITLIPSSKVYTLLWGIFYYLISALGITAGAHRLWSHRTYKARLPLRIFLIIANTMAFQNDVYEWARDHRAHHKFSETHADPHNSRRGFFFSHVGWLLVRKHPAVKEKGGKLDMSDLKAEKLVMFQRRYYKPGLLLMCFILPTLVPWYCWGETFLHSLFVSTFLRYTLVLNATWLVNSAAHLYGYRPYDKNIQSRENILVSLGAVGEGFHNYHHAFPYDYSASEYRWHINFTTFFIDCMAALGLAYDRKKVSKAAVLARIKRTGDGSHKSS
Put plainly: Inhibition of SCD1 in rat liver microsomes. Also on record: species or system Microsome.

Series [1] in a line: Oral bioavailability in mouse. It is filed as ADME, organism-based. Particulars: in vivo.
Series [2] deals with Mus musculus. The series is described as follows: Toxicity in DIO mouse assessed as alopecia at 5 mg/kg qd for 1 week. The series is classed as organism-based. Also on record: dose 5 mg/kg. Particulars: in vivo, 168 h.
For series [3], the system named is Mus musculus. Put plainly: Toxicity in DIO mouse assessed as partial eye closure at 5 mg/kg qd for 1 week. Also on record: dose 5 mg/kg. As to conditions: in vivo, 168 h. It is filed as organism-based.
The nature of series [4]: Half life in rat. As to conditions: in vivo. The series is classed as ADME, organism-based.
A short description of series [5]: Half life in mouse. It is filed as ADME, organism-based. As to conditions: in vivo.
For series [6], the target named is T2, Cytochrome P450 3A4 (Homo sapiens, UniProt P08684). Put plainly: Inhibition of CYP3A4 up to 30 uM. The series is classed as ADME.
Series [7] has as its target T3, Cytochrome P450 2D6 (Homo sapiens, UniProt P10635). The series is described as follows: Inhibition of CYP2D6 up to 30 uM. It is filed as ADME.
For series [8], the system named is Mus musculus. The series is described as follows: Toxicity in diet-induced obese chronic po dosed mouse. Particulars: in vivo.
A short description of series [9]: Oral bioavailability in rat. As to conditions: in vivo. It is filed as ADME, organism-based.
In series [10] the test system is Mus musculus. The series is described as follows: Inhibition of stearoyl-CoA […] in high-carbohydrate diet-fed mouse liver dosed orally assessed as conversion of [14C]stearic acid to [14C]oleic acid. It is filed as functional. Particulars: po. A digest of the protocol: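 Mice on a high-carbohydrate diet given compound PO, then IV 14C-stearic acid tracer 1 h later; livers collected 2 h after tracer and lipids analysed.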

The nature of series [11]: Bioavailability in rat at 10 mg/kg, po or 2 mg/kg, iv. It is filed as ADME, organism-based. As to conditions: in vivo. The gist of the method: (§1)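 Rats dosed 10 mg/kg PO and 2 mg/kg IV; plasma concentration sampled over time for parent and its acid metabolite; each time point is the average of two animals.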
Series [12] addresses T2, Cytochrome P450 3A4. The series is described as follows: Inhibition of CYP3A4. The series is classed as ADME.
A short description of series [13]: Half life in rat at 10 mg/kg, po or 2 mg/kg, iv. It is filed as ADME, organism-based. Particulars: in vivo. The gist of the method: as §1
The target in series [14] is T3, Cytochrome P450 2D6. The series is described as follows: Inhibition of CYP2D6. The series is classed as ADME.
Series [15] in a line: AUC in rat at 10 mg/kg, po. It is filed as ADME, organism-based. Also on record: dose 10 mg/kg, route oral. Particulars: plasma. A digest of the protocol: as §1
The nature of series [16]: AUC in rat at 2 mg/kg, iv. The series is classed as ADME, organism-based. Also on record: dose 2 mg/kg, route intravenous. Particulars: plasma. The gist of the method:
as §1

In another series the test system is Rattus norvegicus. Put plainly: Stability in rat assessed as AUC of 6-(4-(2-(trifluoromethyl)phenoxy)piperidin-1-yl)pyridazine-3-carboxylic acid at 10 mg/kg, po. Also on record: dose 10 mg/kg, route oral. As to conditions: in vivo. It is filed as ADME, organism-based. The gist of the method: as §1

T3 sequence (P10635 whole entry): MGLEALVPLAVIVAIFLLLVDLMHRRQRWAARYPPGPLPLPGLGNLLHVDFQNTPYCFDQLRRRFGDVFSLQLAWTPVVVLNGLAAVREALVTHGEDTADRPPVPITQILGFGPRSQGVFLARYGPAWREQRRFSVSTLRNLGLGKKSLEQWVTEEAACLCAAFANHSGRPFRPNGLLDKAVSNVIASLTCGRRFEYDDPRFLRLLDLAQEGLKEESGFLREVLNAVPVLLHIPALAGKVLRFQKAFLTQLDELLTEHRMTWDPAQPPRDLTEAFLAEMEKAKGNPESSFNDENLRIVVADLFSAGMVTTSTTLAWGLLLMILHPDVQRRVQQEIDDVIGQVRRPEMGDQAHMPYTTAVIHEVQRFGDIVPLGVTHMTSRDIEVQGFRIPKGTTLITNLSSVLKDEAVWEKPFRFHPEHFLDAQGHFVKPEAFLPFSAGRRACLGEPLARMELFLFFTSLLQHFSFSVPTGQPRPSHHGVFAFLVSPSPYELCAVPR
T2 sequence (P08684 whole entry): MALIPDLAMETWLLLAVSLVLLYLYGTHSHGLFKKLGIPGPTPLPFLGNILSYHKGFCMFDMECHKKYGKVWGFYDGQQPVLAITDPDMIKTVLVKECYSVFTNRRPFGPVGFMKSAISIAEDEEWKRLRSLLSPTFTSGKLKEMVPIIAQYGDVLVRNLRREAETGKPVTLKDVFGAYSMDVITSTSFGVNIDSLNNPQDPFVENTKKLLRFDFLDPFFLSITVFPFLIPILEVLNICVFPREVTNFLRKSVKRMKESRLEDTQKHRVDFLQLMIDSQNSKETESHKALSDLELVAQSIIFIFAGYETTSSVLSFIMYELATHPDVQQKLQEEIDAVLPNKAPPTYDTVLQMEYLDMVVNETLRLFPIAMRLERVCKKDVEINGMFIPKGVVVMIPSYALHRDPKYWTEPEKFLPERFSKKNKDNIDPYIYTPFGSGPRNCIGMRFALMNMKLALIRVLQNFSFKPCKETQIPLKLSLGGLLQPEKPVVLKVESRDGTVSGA

For the compound `Cc1ccc(OC2CCN(c3ccc(-n4ccnc4)nn3)CC2)cc1`, 0.527 µM corresponded to half-maximal inhibition against Acyl-CoA desaturase 1 (IC50).
As for `FC(F)(F)c1cccc(OC2CCN(c3ccc(-n4ccnc4)nn3)CC2)c1`, the concentration for half-maximal inhibition (IC50) on Acyl-CoA desaturase 1 was 0.019 µM.
Still for that read-out and setting: for `Brc1cccc(OC2CCN(c3ccc(-n4ccnc4)nn3)CC2)c1` the value was 0.023 µM; for `CC(C)Cc1nnc(-c2ccc(N3CCC(Oc4ccccc4C(F)(F)F)CC3)nn2)s1`, 0.037 µM.
`COc1ccccc1OC1CCN(c2ccc(-n3ccnc3)nn2)CC1` yielded an IC50 against Acyl-CoA desaturase 1 of 0.543 µM.
The same measure, in the same setting: for `c1cc2c(c(OC3CCN(c4ccc(-n5ccnc5)nn4)CC3)c1)CCC2` the value was 0.01 µM; for `O=C(O)c1ccc(N2CCC(Oc3ccccc3C(F)(F)F)CC2)nn1`, 10 µM.
Still for that read-out and setting: for `c1cc(OC2CCN(c3ccc(-n4ccnc4)nn3)CC2)c2cc[nH]c2c1` the value was 0.162 µM; for `O=C(NCCC1CC1)c1ccc(N2CCN(C(=O)c3ccccc3C(F)(F)F)CC2)nn1`, 0.322 µM; for `CCc1ccccc1OC1CCN(c2ccc(-n3ccnc3)nn2)CC1`, 0.004 µM.
On the same count and under the same terms, for `FC(F)(F)c1ccccc1OC1CCN(c2ccc(-c3nnco3)nn2)CC1` the value was 0.022 µM.
Consider `Cc1nnc(-c2ccc(N3CCC(Oc4ccccc4C(F)(F)F)CC3)nn2)s1`, for which the bioavailability was determined as 73% in series [1] and 38% in series [9]. In addition, the Activity entry in the series with Mus musculus [2], in the series with Mus musculus [3] and in the series on Mus musculus [8] was “Toxic” throughout. Further, the results for the half-life in series [4] and in series [5] were 6 h and 6.4 h, respectively. This compound also registered an IC50 against Acyl-CoA desaturase 1 of 0.0023 µM. In addition, the “inhibition (INH)” value at Cytochrome P450 3A4 [6] and at Cytochrome P450 2D6 [7] was “Not Active” throughout. In addition, the ED50 with Mus musculus [10] turned out to be 1 mg/kg.
Take `CC(C)c1nnc(-c2ccc(N3CCC(Oc4ccccc4C(F)(F)F)CC3)nn2)s1`: at Acyl-CoA desaturase 1, the IC50 is 0.0088 µM.
In turn, `Brc1ccccc1OC1CCN(c2ccc(-n3ccnc3)nn2)CC1` came in with an IC50 at Acyl-CoA desaturase 1 of 0.005 µM.
The same measure, in the same setting: under `FC(F)(F)c1ccc(OC2CCN(c3ccc(-n4ccnc4)nn3)CC2)cc1` stands 0.371 µM; under `c1cn(-c2ccc(N3CCC(Oc4ccc5c(c4)CCC5)CC3)nn2)cn1`, 0.062 µM.
The same measure, in the same setting: under `Oc1nnc(-c2ccc(N3CCC(Oc4ccccc4C(F)(F)F)CC3)nn2)s1` stands 0.0061 µM; under `Cc1cccc(OC2CCN(c3ccc(-n4ccnc4)nn3)CC2)c1`, 0.251 µM.
The same measure, in the same setting: under `CC(=O)c1ccccc1OC1CCN(c2ccc(-n3ccnc3)nn2)CC1` stands 0.034 µM.
As for `FC(F)(F)c1ccccc1OC1CCN(c2ccc(-n3ccnc3)nn2)CC1`, the bioavailability in [11] came out at 53%. Moreover, the concentration for half-maximal inhibition (IC50) is 0.4 µM at Cytochrome P450 3A4 [12], 0.004 µM at Acyl-CoA desaturase 1 and 0.3 µM on Cytochrome P450 2D6 [14]. This compound had a half-life in [13] of 1.2 h.
In the case of `Cc1ccccc1OC1CCN(c2ccc(-n3ccnc3)nn2)CC1`, 0.039 µM corresponded to half-maximal inhibition against Acyl-CoA desaturase 1 (IC50).
At Acyl-CoA desaturase 1, `O=C(NCCC1CC1)c1ccc(N2CCC(Oc3ccccc3C(F)(F)F)CC2)nn1` displayed a concentration for half-maximal inhibition (IC50) of 0.014 µM.
Consider `OCc1nnc(-c2ccc(N3CCC(Oc4ccccc4C(F)(F)F)CC3)nn2)s1`, for which it took 0.0032 µM to reach half-maximal inhibition against Acyl-CoA desaturase 1 (IC50).
In turn, `CC(C)c1nnc(-c2ccc(N3CCC(Oc4ccccc4C(F)(F)F)CC3)nn2)o1` displayed a 50% inhibitory concentration (IC50) on Acyl-CoA desaturase 1 of 0.0039 µM.
For the compound `NC(=O)c1ccc(N2CCC(Oc3ccccc3C(F)(F)F)CC2)nn1`, in series [11], the bioavailability was determined as 10%. Also, the AUC in series [15] came out at 0.9 µM·h; in series [16] it was 1.9 µM·h; in the series with Rattus norvegicus, 179 µM·h. On Acyl-CoA desaturase 1, this compound displayed an IC50 of 0.016 µM. In series [13], the half-life is 0.54 h.
`N#Cc1ccccc1OC1CCN(c2ccc(-n3ccnc3)nn2)CC1` had an IC50 against Acyl-CoA desaturase 1 of 0.236 µM.
On to `CC(C)(C)c1nnc(-c2ccc(N3CCC(Oc4ccccc4C(F)(F)F)CC3)nn2)o1`, for which the IC50 at Acyl-CoA desaturase 1 came out at 0.98 µM.
Still for that read-out and setting: for `CCc1cccc(OC2CCN(c3ccc(-n4ccnc4)nn3)CC2)c1` the value was 0.038 µM.
With `OCc1nnc(-c2ccc(N3CCC(Oc4ccccc4C(F)(F)F)CC3)nn2)o1`, half-maximal inhibition against Acyl-CoA desaturase 1 (IC50) required 0.0029 µM.
As for `c1ccc(OC2CCN(c3ccc(-n4ccnc4)nn3)CC2)cc1`, the IC50 against Acyl-CoA desaturase 1 turned out to be 1.89 µM.
The same measure, in the same setting: under `CC(C)(C)c1nnc(-c2ccc(N3CCC(Oc4ccccc4C(F)(F)F)CC3)nn2)s1` stands 0.71 µM; under `CC(C)Cc1nnc(-c2ccc(N3CCC(Oc4ccccc4C(F)(F)F)CC3)nn2)o1`, 0.015 µM; under `Cc1nnc(-c2ccc(N3CCC(Oc4ccccc4C(F)(F)F)CC3)nn2)o1`, 0.006 µM.

What is called IC50 is the concentration that gives 50% inhibition. A high value points to weaker potency. Usually bioavailability stands for the share of a dose that reaches the circulation, judged against a reference dose that is usually intravenous. Broadly, the half-life is the time needed for the level to fall by half in the phase considered. Low values mean fast loss, high ones slow loss. By AUC is commonly meant the area under the concentration-time curve, a measure of exposure.
